Efflux pump inh = inhibitors of Candida antifungal efflux pumps expressed in yeast; S. cerevisiae Candida pump triplex, Nile Red efflux; inhibition, % at 10 µM; actives 0.44% (n = 330,000); AID 485275;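 active = plate passing quality check with inhibition over a set limit, or well fluorescence over plate mean plus 4 SD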;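 also: Nile Red retained in pooled yeast measured as flow cytometry median fluorescence; 0% = buffer negative control and 100% = Enniatin B positive control; higher means more Nile Red kept so more efflux inhibition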
T cruzi inh = blocks replication of Trypanosoma cruzi. T. cruzi beta-gal in NIH3T3, luminescence, 90 h. inhibition, % (test concentration not listed). actives 1.4% (n = 300,000). AID 1885;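 active = mean inhibition across valid replicates above about 55%, limit read from the data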;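 also: signal also drops with host cell toxicity which is not excluded here; 0% = plate median of DMSO wells and 100% = zero luminescence signal; higher percent means less beta-gal luminescence so fewer parasites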
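assay system = mouse NIH/3T3 fibroblasts infected with β-gal-expressing T. cruzi Tulahuen C4 | input = 5,000 NIH/3T3 host cells per well | buffer or medium = DMEM plus 2% FBS | timing = 3 h host attachment, then at least 90 h co-culture | measured by = GalScreen luminescence, 60 min | evaluation = luminescence reflecting intracellular parasite burden, expressed as percent inhibition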
WT yeast gro inh = growth inhibition of WT yeast, mitochondrial fusion screen | mitochondrial fusion phenotypic screen, WT strain | AID 1362 | actives 2.1% (n = 190,000) | inhibition, % at 10 µM; in the data active = inhibition above about 58%; tested in S. cerevisiae
Mot1-301 SUMO = inhibitors of SUMOylation pathway: yeast Mot1-301 growth rescue; growth rescue, % at 18.8 µM; AID 2716; actives 1% (n = 320,000); S. cerevisiae Mot1-301 growth rescue, ATP luminescence, 38.5C; percent above DMSO median, 100 means doubled;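 active = every valid replicate shows activation above 250% relative to neutral control wells; inactive = the rest, any valid replicate at or below 250%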;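 also: OY570 slx delta 5 strain wells were the positive control but not used for scaling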
Beta cell apopt = beta cell apoptosis inhibition | actives 0.8% (n = 300,000) | protection from apoptosis, % (test concentration not listed) | INS-1E cytokine-induced death, ATP luminescence, 48 h; percent of positive-control rescue, neutral wells zero | AID 435005;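 active = Every replicate reaches about 75%, or at least half do and their mean reaches it too, limit read from the data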;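 also: 0% = cytokine-treated negative control wells and 100% = positive control rescue; higher means more ATP so stronger rescue from cytokine killing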
CSC inhib = blocks cancer stem cells; inhibition, % at 7.5 µM; AID 2717; cancer stem cell-like cells viability, luminescence; actives 1.1% (n = 300,000); in the data active = inhibition above about 75%; tested in HMLE shEcad cells
Numbers without * were called inactive; i = inactive; / = no result shown. Only some compounds are listed: those with a hit (about 4.8% of all), similar ones and a draw of the others.

SMILES	Efflux pump inh	T cruzi inh	WT yeast gro inh	Mot1-301 SUMO	Beta cell apopt	CSC inhib
Nc1[nH]n(-c2ccccc2)c(=O)c1N=Nc1ccc2ncsc2c1	0	4	/	5	-8	37
Cc1ccc(N=Nc2c(N)[nH]n3c(=O)cc(-c4ccccc4)nc23)cc1	0	/	60*	535	6	/
O=C(CC1N=C2c3ccccc3N=C(SCc3ccc(F)cc3)N2C1=O)NCc1ccco1 (configuration not stated)	0	0	52	5	-5	5
CCOC(=O)N1CCN(C(=O)CCC(=O)c2ccc(OCC)cc2)CC1	0	-4	/	-2	/	-8
CCS(=O)(=O)N1CCN(Cc2c[nH]c3ccccc23)CC1	0	-9	6	20	-6	-3
Oc1ccc(-c2csc(-c3c[nH]c4ccccc34)n2)c(O)c1	0	-1	15	2	/	90*
CC(C)CC(c1nnnn1CC1CCCO1)N1CCN(C2CCCC2)CC1 (configuration not stated)	/	-10	2	/	/	/
CC(=O)C(=Nc1ccccc1Cl)NNc1ccc(Cl)cc1	0	-6	60*	141	-8	27
COc1ccc(NS(=O)(=O)c2cccc(C(=O)NNC(=O)CNC(=O)c3cccc(C)c3)c2)cc1	-1	-3	/	0	-10	0
O=C(COCC(=O)Nc1cccc(C(F)(F)F)c1)Nc1cccc(C(F)(F)F)c1	0	-7	18	-8	-10	77*
COCCn1c(-c2ccc(OC)cc2)cnc1N	0	-6	16	-4	-4	31
Cc1nc(NC(=O)COC(=O)C2CC2C)c(Cl)cc1Cl (configuration not stated)	0	/	/	13	-4	-3
Clc1ccc(SCCOCCN2CCOCC2)cc1	0	57*	/	241	0	41
Cc1ccccc1CN(C)CC(=O)Nc1c(C)cccc1C(C)C	0	5	8	-7	4	9
CCN(CC)S(=O)(=O)c1ccc2oc(C(=O)NC3CCCc4ccccc43)c(C)c2c1 (configuration not stated)	0	81*	7	63	9	25
O=S(=O)(NCC1CCCO1)c1cnc(Cl)c(Br)c1 (configuration not stated)	0	-4	2	-6	-5	-4
O=c1oc2ccccc2nc1/C=C(\O)c1ccccc1	0	-4	/	-12	-6	-12
O=C(NCC(=O)N1CCN(c2ccccc2O)CC1)c1ccc2c(c1)OCO2	0	-13	/	9	-3	4
COc1ccc(CNC(=O)COc2ccc(Br)c(C)c2)cc1	0	0	/	-18	-4	7
Cc1nn(C(C)(C)C)c(OC(=O)C2CCCC2)c1S(=O)(=O)c1ccccc1	/	-2	-7	/	/	/
CCCCNC(=O)CCc1c(C)nc2c(c(C)nn2-c2ccccc2)c1C	0	55*	/	-5	0	4
COc1ccc(CNC(=O)C2=CC(c3ccc(C)cc3)=NS(=O)(=O)N2C)cc1	0	-1	/	12	-6	/
Cc1ccc(Cl)cc1N1CCN(C(CC(C)C)c2nnnn2CC2CCCO2)CC1 (configuration not stated)	0	-21	10	109	5	101*
COc1ccccc1C(C[N+](=O)[O-])c1c(N)n(C)c(=O)n(C)c1=O (configuration not stated)	0	-21	/	594*	39	55
Nc1ccc(-c2nc3ccccc3[nH]2)cc1	0	1	5	1	/	5
SMILES	Efflux pump inh	T cruzi inh	WT yeast gro inh	Mot1-301 SUMO	Beta cell apopt	CSC inhib
CN(C)CCOc1ccc(-c2c(-c3ccccc3)sc3ccccc23)cc1	1	/	/	34	83*	142*
Cc1cc(O)ccc1N1C(=O)c2cccc3cc([N+](=O)[O-])cc(c23)C1=O	0	67*	-2	8	0	-5
Cc1cc(C)cc(NC(=S)N(Cc2ccc(Cl)cc2)Cc2ccc(C(=O)O)cc2)c1	0	12	12	/	-3	4
CC(=O)COc1cc(C)cc2oc(=O)c(C)c(C)c12	0	-3	66*	-5	-9	4
CCOc1ccc(CNS(=O)(=O)c2c(C)nc3sccn3c2=O)cc1OC	0	-4	/	3	-3	-5
Cc1ccc(Nc2nc3nonc3[nH]c2=O)cc1Cl	0	-8	64*	-5	20	2
